# In ChEMBL document CHEMBL4033737, “Anti-mycobacterial alkaloids, cyclic 3-alkyl pyridinium dimers, from the Indonesian marine sponge Haliclona sp” (2017):
# Counter-ions that a name gives are not always drawn. Activity calls are given as the source filed them. The rule behind the calls is not given here.
# Columns and labels:
# [1] = tested on: Mycolicibacterium smegmatis; assay: Antibacterial activity against Mycobacterium smegmatis NBRC 3207 incubated at 37 degC for 2 days by paper disc method; assay type: functional
# Method in brief: (§1)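 M. smegmatis NBRC 3207 kept as 20% glycerol stock at -80°C. Grown in Middlebrook 7H9 with 0.05% polysorbate 80, 0.5% glycerol and 10% OADC at 37°C for 2 days, then adjusted to 1.0×10^8 CFU/mL and spread on the same medium with 1.5% agar. Sample in CH3OH dried onto 6 mm discs, plated at 37°C for 2 days, inhibition zone read (mm). Controls: streptomycin sulfate 5 µg/disc, CH3OH.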
# [2] = biological target: Dual specificity protein phosphatase 3 (Homo sapiens) (UniProt P51452); assay: Inhibition of VHR (unknown origin) at 18 uM pre-incubated for 10 mins before pNPP substrate addition and measured after 30 mins
# Method in brief: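 VHR (1.0 µg/mL stock) in 50 mM citrate buffer pH 6.0 with 0.1 M NaCl, 1 mM DTT and 1 mM EDTA. Sample in CH3OH added, preincubated 10 min at 37°C. pNPP added (4.0 mM stock), 30 min at 37°C, stopped with NaOH, A405 read. % inhibition computed against enzyme-free blank and sample-free control. Three duplicate experiments. Oleanolic acid as positive control.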
# [3] = tested on: Mycolicibacterium smegmatis; assay: Antibacterial activity against Mycobacterium smegmatis NBRC 3207 at 1 ug/disc incubated at 37 degC for 2 days by paper disc method; assay type: functional; method in brief: as §1
# [4] = tested on: Mycolicibacterium smegmatis; assay: Antibacterial activity against Mycobacterium smegmatis NBRC 3207 at 5 ug/disc incubated at 37 degC for 2 days by paper disc method; assay type: functional; conditions: for zone of inhibition at 5 µg/disc: NBRC 3207, 48 h, read-out: IZ; method in brief: as §1
# [5] = tested on: Mycolicibacterium smegmatis; assay: Antibacterial activity against Mycobacterium smegmatis NBRC 3207 at 10 ug/disc incubated at 37 degC for 2 days by paper disc method; assay type: functional; conditions: NBRC 3207, 48 h, read-out: IZ; method in brief: as §1
# [6] = biological target: Dual specificity protein phosphatase 3 (Homo sapiens) (UniProt P51452); assay: Inhibition of VHR (unknown origin) at 17 uM pre-incubated for 10 mins before pNPP substrate addition and measured after 30 mins
# Method in brief: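 Enzyme at 1.0 µg/mL stock, in 50 mM citrate buffer pH 6.0 with 0.1 M NaCl, 1 mM DTT and 1 mM EDTA. Sample in methanol preincubated 10 min at 37°C. pNPP (4.0 mM stock) then added, 30 min at 37°C, stopped with NaOH. Absorbance read at 405 nm. % inhibition from blank- and no-sample-control-corrected readings. Three duplicate experiments. Oleanolic acid positive control.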
# Dual specificity protein phosphatase 3 (Homo sapiens), sequence (P51452 whole entry, looked up): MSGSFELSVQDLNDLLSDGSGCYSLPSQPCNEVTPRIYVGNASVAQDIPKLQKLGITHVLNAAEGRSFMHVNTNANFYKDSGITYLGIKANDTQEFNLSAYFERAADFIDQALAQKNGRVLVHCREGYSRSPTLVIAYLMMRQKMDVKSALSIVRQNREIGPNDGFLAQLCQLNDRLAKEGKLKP
inhibition [6] [%],Structure (SMILES),growth inhibition (GI) [1],inhibition [2] [%],inhibition zone (IZ) [3],zone of inhibition at 5 µg/disc [4] [mm],zone of inhibition at 10 µg/disc [5] [mm],"zone of inhibition at 1 µg/disc ([3]; NBRC 3207, 48 h, read-out: IZ) [mm]",inhibition zone (IZ) [4]
,c1cc2c[n+](c1)CCCCCCCCCCCCCCc1ccc[n+](c1)CCCCCCCCCCCCCC2 [CYCLOSTELLETAMINES F],Dose-dependent effect,38,inactive,8,12,,
,c1cc2c[n+](c1)CCCCCCCCCCCCCCc1ccc[n+](c1)CCCCCCCCCCCCC2 [CYCLOSTELLETAMINES E],Dose-dependent effect,,inactive,7,12,,
,CN[C@@H]1[C@H](O[C@H]2[C@H](O[C@H]3[C@H](O)[C@@H](O)[C@H](N=C(N)N)[C@@H](O)[C@@H]3N=C(N)N)O[C@@H](C)[C@]2(O)C=O)O[C@@H](CO)[C@H](O)[C@H]1O [STREPTOMYCIN SULFATE],,,,35,,20,
,c1cc2c[n+](c1)CCCCCCCCCCCCc1ccc[n+](c1)CCCCCCCCCCCC2 [CYCLOSTELLETAMINES A],Dose-dependent effect,,inactive,9,14,,
,c1cc2c[n+](c1)CCCCCCCCCCCCCc1ccc[n+](c1)CCCCCCCCCCCCC2,Dose-dependent effect,,inactive,,8,,inactive
,C1=C/CC[n+]2cccc(c2)CCCCCCCCCCCCCC[n+]2cccc(c2)CCCCCCCCCC/1,Dose-dependent effect,,inactive,7,10,,
,C1=C/CC[n+]2cccc(c2)CCCCCCCCCCCC[n+]2cccc(c2)CCCCCCCCCC/1,Dose-dependent effect,,inactive,10,17,,
,c1cc2c[n+](c1)CCCCCCCCCCCCCc1ccc[n+](c1)CCCCCCCCCCCC2 [CYCLOSTELLETAMINES B],Dose-dependent effect,,inactive,,8,,inactive
28,c1cc2c[n+](c1)CCCCCCCCCCCCCCCc1ccc[n+](c1)CCCCCCCCCCCCCC2,Dose-dependent effect,,inactive,9,13,,
